UHRF1 MBD2 ctr = UHRF1 methyl-DNA binding inhibition. UHRF1 binding to methylated oligo, TR-FRET. inhibition, % at 4.4 µM. 0.75% of 370,000 active. AID 687016; in the data active = inhibition above about 21%;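 note: UHRF1 SRA domain binding a hemimethylated CpG hairpin DNA probe; 0% = median of test compound wells and 100% = reference inhibitor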
Target sequence (Q96T88 whole entry, looked up, the tested form may be a part): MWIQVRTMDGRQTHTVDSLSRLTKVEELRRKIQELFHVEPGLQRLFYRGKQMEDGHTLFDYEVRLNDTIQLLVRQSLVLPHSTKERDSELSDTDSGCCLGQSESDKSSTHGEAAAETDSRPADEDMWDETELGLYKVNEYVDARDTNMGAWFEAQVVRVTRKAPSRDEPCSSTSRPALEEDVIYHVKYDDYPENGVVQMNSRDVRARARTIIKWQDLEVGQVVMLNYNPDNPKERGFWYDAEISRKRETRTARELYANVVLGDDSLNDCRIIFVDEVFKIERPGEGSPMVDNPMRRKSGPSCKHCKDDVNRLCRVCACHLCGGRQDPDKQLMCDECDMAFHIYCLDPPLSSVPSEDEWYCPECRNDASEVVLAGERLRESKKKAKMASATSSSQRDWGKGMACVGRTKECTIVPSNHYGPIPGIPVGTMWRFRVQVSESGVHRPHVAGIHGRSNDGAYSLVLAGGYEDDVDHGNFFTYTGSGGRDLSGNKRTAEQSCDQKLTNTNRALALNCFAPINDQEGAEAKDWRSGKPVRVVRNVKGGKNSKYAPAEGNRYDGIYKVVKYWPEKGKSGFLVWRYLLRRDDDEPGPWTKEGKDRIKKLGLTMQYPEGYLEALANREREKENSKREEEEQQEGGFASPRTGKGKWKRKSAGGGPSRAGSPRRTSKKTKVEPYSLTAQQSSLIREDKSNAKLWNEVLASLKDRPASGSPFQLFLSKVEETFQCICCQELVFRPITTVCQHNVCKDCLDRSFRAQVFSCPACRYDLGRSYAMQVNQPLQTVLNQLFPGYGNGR
rCAG binder = molecules binding r(CAG) RNA repeats; 1.3% of 370,000 active; inhibition, % at 3 µM; r(CAG) RNA repeat, TO-PRO-1 dye displacement fluorescence; AID 651821;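 active = inhibition above the plate cutoff, the mean of all test compounds on that plate plus 3 SD, cut at about 35% in these data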;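 note: 0% = DMSO alone and 100% = 100 µM mitoxantrone as full dye displacement; higher means more dye released from RNA so lower well fluorescence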
MBD2 inh = inhibitors of human MBD2 binding to methylated oligonucleotide; TR-FRET; Q9UBB5; 0.31% of 370,000 active; inhibition, % at 4.4 µM; in the data active = inhibition above about 13%
LEDGF integ inh = blocks HIV-1 LEDGF/p75-dependent DNA integration; TR-FRET IN-LEDGF/p75 DNA integration, Eu/Cy5; inhibition, % at 3.7 µM; 0.64% of 370,000 active;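 active = inhibition above the screen-wide mean plus 3 SD, cut at about 13% in these data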;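 note: signal is the Cy5 over europium emission ratio at 671 and 618 nm; 0% = plate median of compound wells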
CSN inh = inhibitors of human CSN-mediated cullin deneddylation | Purified CSN, SCF-Nedd8-OG deneddylation, fluorescence polarization | inhibition, % at 12.5 µM | 0.38% of 360,000 active | AID 651999;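 active = pattern-corrected inhibition above about 35%, with an unprinted fluorescence ratio check between 0.5 and 1.5, limit read from the data, passing the limit was not always enough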;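 note: 0% = enzyme with substrate and 100% = substrate without enzyme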
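Assay system: HEK293T-derived human Csn5 enzyme; quantity: 0.24 nM enzyme; medium: Tris/NaCl/DTT buffer, pH 7.5; also added: substrate SCFSkp2-Nedd8OG, 10 nM; doses: 12.5 µM compound; schedule: 90 min reaction at room temperature; signal: FP; read-out: % inhibition of substrate cleavage by Csn5; benchmarks: substrate-only high control, full reaction low control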
ATG4B inh = blocks human ATG4B protease cleavage of LC3 substrate. 0.51% of 340,000 active. AID 504462. Q9Y4P1. ATG4B cleavage of LC3-PLA2, NBD-HPC fluorescence, 1 h. inhibition, % at 8.33 µM; in the data active = inhibition above about 40%
* hit, by the source's call; · = not tested or not shown. Shown are actives, neighbours in structure and some others; about 3.1% of the full set was active somewhere.

SMILES	UHRF1 MBD2 ctr	rCAG binder	MBD2 inh	LEDGF integ inh	CSN inh	ATG4B inh
COc1ccccc1NS(=O)(=O)c1cccc(C(=O)N2CCCC2)c1	43*	2	1	-8	-1	-6
O=C(Nc1ccc(Br)cc1)O[C@@H]1CC[C@@]23CCCN2C(=O)CCC[C@H]3C1	1	·	-2	6	·	·
CCOC(=O)c1ccc(NC(=O)CSc2nnc(SCc3cccc4ccccc34)s2)cc1	3	12	-1	2	·	·
CCOC(=O)c1sc(NS(=O)(=O)c2ccccc2)nc1C	1	10	0	0	3	8
O=C(NC1CC[C@@]23CCCN2C(=O)CCC[C@H]3C1)c1ccccc1 (stereo partly specified)	0	·	-3	0	·	·
Cc1csc2ncc(C(=O)NCc3ccccc3Cl)c(=O)n12	2	2	0	4	2	-5
COc1ccc(CC(=O)Nc2ccc(-c3nnc(-c4ccccc4)o3)cc2)cc1OC	·	·	·	·	46*	-6
CCOc1ccc(/C=N/NC(=O)c2ccc(CSc3nc4ccccc4[nH]3)cc2)cc1	-3	9	-8	-1	2	-9
CN1C(=O)S/C(=C/c2cccn2-c2cccc(C(=O)O)c2)C1=O	7	17	4	-6	6	6
O=C(Cn1nnc(-c2ccc(N3CCOCC3)cc2)n1)c1cccc(F)c1	0	4	0	-3	·	·
C=Cc1ccc(N=Cc2c(O)ccc3ccccc23)cc1	-3	7	-10	8	39*	4
CC(=O)CC[C@@H]1CC[C@]2(CCCN(C(=O)C(C)(C)C)C2)O1	2	-1	6	-2	·	·
CSc1ccc(C=Nn2c(-c3cc(C)[nH]n3)n[nH]c2=S)cc1	1	10	-7	0	·	·
Cc1occc1-c1nnc(SCC(=O)Nc2ccncc2)n1-c1ccccc1	-1	9	4	3	·	·
COC(=O)c1cc(S(=O)(=O)N2c3ccccc3CC2C)cn1C (stereo unspecified)	2	2	4	2	38*	-5
Cc1ccc(NC(=O)N/C=C/c2ccco2)cc1	5	27	0	14*	18	5
C=CCn1c(COc2ccc(C)cc2)nnc1SCC(=O)Nc1cc(Cl)cc(Cl)c1	-3	5	-5	3	·	·
CN1CCN(c2ccc(NC(=O)c3ccc(-c4ccccc4F)o3)cc2)CC1	37*	1	-3	0	-5	-13
O=C(CN1C(=O)CCSc2ccccc21)Nc1ccc(F)cc1F	2	1	4	-5	·	·
Cc1ccc(Nc2nnc(SCC(=O)c3ccc(O)cc3O)s2)cc1	-1	56*	-2	-1	9	-8
CCc1ccc(OCC(=O)NC(=S)Nc2ccc(C(C)=O)cc2)c(Br)c1	24*	2	7	5	1	0
C#CCOCCOCCOCCNc1nc(N2CCN(C(=O)CCCCCCCCCCNC(=O)[C@H](CO)n3cc(CCCSC)nn3)CC2)nc(N2CCN(C(=O)CCCCCCCCCCNC(=O)[C@H](CCCN=C(N)N)n3cc(C[C@@H](C)CC)nn3)CC2)n1	·	·	·	·	131*	72*
COc1cccc2c1C(=O)c1c(O)c3c(c(O)c1C2=O)C[C@@](O)(C(=O)CO)C[C@@H]3O[C@H]1C[C@H](N)[C@H](O)[C@H](C)O1	94*	10	110*	13	-74	-28
Cc1cc(=O)[nH]c(-n2[nH]c(C)cc2=O)n1	-4	4	-8	4	-1	4
COc1cccc(/C=C2/NC(=O)NC2=O)c1OCC(=O)Nc1ccccc1	-2	-1	-2	0	8	-9
SMILES	UHRF1 MBD2 ctr	rCAG binder	MBD2 inh	LEDGF integ inh	CSN inh	ATG4B inh
CCOc1ccccc1C1CC(=O)Nc2cc3c(cc21)OCCO3 (stereo unspecified)	23*	-3	-2	5	2	-4
CCc1ccc(NC(=O)c2cnc3scc(C)n3c2=O)cc1	46*	0	1	0	6	-6
NC(=O)C1=C(N=C2CCCCC2)CCCC1	-1	0	0	-4	53*	7
O=C1CC(c2ccccc2)CC(O)=C1C=NC1CCCC1 (stereo unspecified)	48*	-9	1	-7	1	-23
Cc1ccc(NC(=S)N(Cc2cccc(Br)c2)CC2CCC(C(=O)O)CC2)cc1 (stereo unspecified)	-2	24	1	1	1	3
N#Cc1c(C(F)(F)F)cc(-c2ccccc2Cl)[nH]c1=O	5	37*	4	8	1	17
COc1ccc2c(c1)CCc1c(C(=O)Nc3cc(C)n(Cc4ccc(Cl)cc4)n3)noc1-2	11	2	6	-1	91*	0
COc1ccc(C2CC(c3cccc([N+](=O)[O-])c3)=NN2/C(C)=C/C(C)=O)cc1 (stereo unspecified)	-4	8	-1	0	57*	·
O=C(c1ccco1)N1N=C(c2cccs2)CC1c1ccc(F)cc1 (stereo unspecified)	1	5	0	4	2	-4
N#CCC(=O)Nc1ccc(C(=O)OCC(=O)NNC(=O)c2cccs2)cc1	1	17	0	-2	10	-4
Cc1ccc(CNC(=O)c2ccc3c(=O)n(CC4CCCO4)c(=S)[nH]c3c2)cc1 (stereo unspecified)	-1	0	-4	2	3	-5
COCCNc1oc(/C=C/c2cccs2)nc1S(=O)(=O)c1ccccc1	53*	4	1	-4	5	·
COc1ccccc1NC(=S)NNC(=O)c1ccncc1	23*	3	9	-2	3	0
O=C(Cn1nnc(-c2ccccc2)n1)Nc1cccc(S(=O)(=O)N2CCOCC2)c1	29*	4	4	1	-1	-12
O=C1NN(c2ccccc2)C(=O)/C1=C/c1ccc(-c2ccc(Cl)c(C(=O)O)c2)o1	23*	11	0	5	28	1
Cc1ccc(NN2C(=O)C=C(c3ccccc3)C2=O)cc1	21*	2	2	3	-5	-12
CC(=O)c1cc(-c2csc(C=O)c2)c(=O)n2c1CCC2	0	3	-2	-2	·	·
N#C/C(=C\c1ccncc1)c1nc2ccccc2c(=O)[nH]1	44*	4	-1	1	-10	-6
O=C(NCCCn1ccnc1)/C(=C/c1ccccc1)NC(=O)c1ccccc1	25*	-2	7	-4	-5	-1
COC(=O)C[C@H]1CC[C@H]2[C@H](COc3ccc(NC(=O)C4CCOCC4)cc3C(=O)N2C)O1	4	3	7	5	·	·
CCOc1ccc(-n2c(C)cc(C(=O)NS(=O)(=O)c3ccc(C)cc3)c2C)cc1	52*	-1	2	-2	-1	-1
COc1ccc(OC)c(NC(=O)CN2c3cccc4cccc(c34)S2(=O)=O)c1	1	7	-5	2	1	-5

Compound activity from PubChem BioAssay.
